Measured values published in PMC6679735 (Biochimica et biophysica acta. Molecular and cell biology …, 2019).
Read-outs that look alike come from different tables or passages of the source.

Columns and labels:
[1] = test system: human NPC1^I1061T fibroblasts; test: Filipin LSO compartment ratio dose response in fibroblasts; format: cell-based; conditions: 72 h, 40 nM to 10 μM
Method in brief: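 Human fibroblasts in MEM with 5% FBS, seeded in 384-well plates at 450 cells/well and incubated overnight. Test compound added at 40 nM–10 μM final; DMSO control on each plate. After 72 h, cells were PBS-washed, fixed in 1.5% PFA, and stained with 50 μg/ml filipin plus Draq5. Automated imaging at four sites/well gave the LSO compartment ratio, normalised to DMSO. Four wells per condition, three experiments.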

[2] = test system: histone H3; test: Acute histone H3 acetylation in liver by western blot, 1 h after single dose; format: in vivo, C57BL/6J mice; conditions: one hour post single injection, versus vehicle
[3] = test system: Npc1^I1061T/I1061T mice; test: Lipidomic profiling of liver and brain after six-week treatment; format: in vivo, mouse; conditions: six weeks weekly treatment, versus vehicle
[4] = Maximum drug concentration of HPβCD after a peripheral dose; format: in vivo; conditions: peripheral dose of 4000 mg/kg HPβCD with PEG400/DMSO; extrapolated
[5] = direct CNS administration; cited from earlier work
[6] = test system: NPC1 cat model; conditions: 4000 mg/kg HPβCD; cited from earlier work
[7] = test system: NPC1 patients; conditions: Phase 1/2a trial; cited from earlier work
[8] = format: in vivo, C57BL/6J mice
Method in brief: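 Five-week-old male C57BL/6J mice received a single i.p. injection (10 μL/g). Plasma, liver and brain were harvested at 0.25, 1, 2, 4 and 7 h, n=4 per time point. Analyte was measured by LC-MS/MS on a C18 column with a d5-labelled internal standard and eight duplicate calibrators. Non-compartmental parameters used mean concentrations of 3–4 mice per time point; AUC by the linear trapezoidal method.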

[9] = test system: bone marrow-derived macrophages from Npc1^I1061T/I1061T mice; test: Filipin LSO assay in bone marrow-derived macrophages; format: cell-based, mouse
[10] = test system: histone H3; test: Histone H3 acetylation in liver and brain after six-week treatment; format: in vivo, Npc1^I1061T/I1061T mice; conditions: end of six-week treatment, one hour after final dose
Method in brief: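 Four-week-old mice were dosed weekly i.p. at 10 μL/g for six weeks and harvested 1 h after the final dose. Frozen cortex was homogenised in TNEN buffer (pH 8) with protease inhibitors and 1 mM PMSF, then spun at 10,000 × g for 10 min at 4°C. Equal protein was run on 4–12% Bis-Tris gels and blotted with anti-H3 (1:10,000) and anti-acetyl-H3 (1:1000). Hsp90 was the loading control; detection by chemiluminescence.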

[11] = test system: Npc1^I1061T/I1061T mice; format: in vivo, mouse; conditions: liver; six weeks treatment, versus vehicle
Method in brief: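 Mice were dosed i.p. at 10 μL/g from four weeks of age, weekly for six weeks (one arm three times weekly). HPβCD was 2000 mg/kg (4000 mg/kg in the 3x/wk arm). Saline perfusion 1 h after the last dose. PFA-fixed liver was cut at 35 μm on a vibratome and stained with 0.005% filipin in PBS, with a DMSO-only control. Two blinded reviewers scored hepatocyte staining 0–5.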

[12] = test system: NPC1^I1061T protein; format: in vivo, mouse; conditions: six weeks treatment, versus vehicle
[13] = test system: Npc1^nmf164 mice; conditions: 150mg/kg vorinostat in PEG/DMSO vehicle; cited from earlier work
[14] = test system: murine embryonic fibroblasts and human fibroblasts expressing the NPC1^I1061T protein; conditions: cited from earlier work
[15] = male, C57BL/6J, mouse, brain, ip, 50 mg/kg
[16] = male, C57BL/6J, mouse, liver, ip, 50 mg/kg
[17] = male, C57BL/6J, mouse, plasma, ip, 50 mg/kg

Structure (SMILES): O=C(O)CCCCCCC(=O)Nc1ccccc1 [IVA, 8-oxo-8-(phenylamino)octanoic acid]
- Effect on lysosomal cholesterol storage (filipin LSO compartment ratio) [1]: had no effect on cholesterol storage
- Liver histone H3 acetylation (acetylated H3 / total H3) [2]: No increase in acetylation
- Lipid storage in liver (lipidomics, sphingolipid and sterol species) [3]: none of the treatment groups administered formulations containing vorinostat, CI994, or IVA alone showed evidence of lipid reduction

Structure (SMILES): CC(O)COC[C@H]1O[C@@H]2O[C@H]3[C@H](O)[C@@H](O)[C@@H](O[C@H]4[C@H](O)[C@@H](O)[C@@H](O[C@H]5[C@H](O)[C@@H](O)[C@@H](O[C@H]6[C@H](O)[C@@H](O)[C@@H](O[C@H]7[C@H](O)[C@@H](O)[C@@H](O[C@H]8[C@H](O)[C@@H](O)[C@@H](O[C@H]1[C@H](O)[C@H]2O)O[C@@H]8COCC(C)O)O[C@@H]7COCC(C)O)O[C@@H]6COCC(C)O)O[C@@H]5COCC(C)O)O[C@@H]4COCC(C)O)O[C@@H]3COCC(C)O (stereo partly drawn) [HPβCD, 2-hydroxypropyl-β-cyclodextrin]
- Liver histone H3 acetylation (acetylated H3 / total H3) [2]: did not increase H3 acetylation acutely
- Maximum drug concentration achieved [4]: ~ 15 μM
- Drug concentration achieved in CSF [5]: 1000 µM
- Toxicity of peripheral dose [6]: toxic in the NPC1 cat model
- Neurodegenerative disease progression [7]: effective in slowing neurodegenerative disease progression

Structure (SMILES): CC(=O)Nc1ccc(C(=O)Nc2ccccc2N)cc1 [CI994]
- Lipid storage in liver (lipidomics, sphingolipid and sterol species) [3]: none of the treatment groups administered formulations containing vorinostat, CI994, or IVA alone showed evidence of lipid reduction

Structure (SMILES): O=C(CCCCCCC(=O)Nc1ccccc1)NO [vorinostat, suberoylanilide hydroxamic acid]
- Vorinostat Cmax, brain ([8]; brain, single i.p. dose): 1163 ng/mL
- Vorinostat Cmax, liver ([8]; liver, single i.p. dose): 209 ng/mL
- AUC(0-t) [8, 15]: 1240 ng·h/mL
- Tmax [8, 15]: 15 min
- AUC(0-t) [8, 16]: 513 ng·h/mL
- Tmax [8, 16]: 15 min
- AUC(0-inf) [8, 17]: 7600 ng·h/mL
- AUC(0-t) [8, 17]: 7540 ng·h/mL
- Cmax [8, 17]: 10500 ng/mL
- Tmax [8, 17]: 15 min
- half-life [8, 17]: 40.8 min
- Effect on lysosomal cholesterol storage (filipin LSO compartment ratio) [1]: reduces lysosomal cholesterol
- Reduction of cholesterol accumulation in differentiated macrophages ([9]; 4 nM to 10 μM, 48h or 72h): not effective at reducing the cholesterol accumulation
- Cholesterol accumulation in LSOs (filipin intensity) at 330 nM ([9]; 330 nM, normalized to DMSO treated cells): slight decrease in cholesterol accumulation
- Concentration toxic to BMMs ([9]; 48h or 72h treatment): above 1 μM
- Liver histone H3 acetylation (acetylated H3 / total H3) [2]: Increased histone 3 acetylation
- Ratio of acetylated histone H3 to total histone H3 in brain ([10]; brain): showed an increase in the ratio
- Ratio of acetylated histone H3 to total histone H3 in liver ([10]; liver): significant increase in the ratio of acetylated histone H3 relative to total histone H3
- Lipid storage in liver (lipidomics, sphingolipid and sterol species) [3]: modest reduction in only a single lipid species (MCer 24:0)
- Hepatocyte filipin staining (cholesterol storage) [11]: did not alter cholesterol levels
- NPC1^I1061T protein expression in liver [12]: reduction of NPC1 protein
- Efficacy on disease progression, life span, or weight loss [13]: did not show efficacy
- Liver pathology and function [13]: limited improvement in liver pathology and function
- NPC1 mutant protein expression and lipid accumulation [13]: remained unchanged
- Cholesterol storage [14]: effective in reducing cholesterol storage
